According to ChEMBL document CHEMBL4725242, “Discovery of GS-9688 (Selgantolimod) as a Potent and Selective Oral Toll-Like Receptor 8 Agonist for the Treatment of Chronic Hepatitis B” (J Med Chem, 2020):
Active and inactive are the calls of the source.

What was measured:
[1] = Clearance in human hepatic microsomes at 2 uM measured up to 60 mins in presence of NADPH generating system by LC-MS/MS analysis; format: ADME, Microsome; details: liver microsomes
[2] = Immunomodulatory activity in human primary hepatocytes infected with HBV assessed as stimulation of CD8+T cell response to virus by measuring decrease in HBV DNA production treated with media from PBMC stimulated with 10 nM compound for 10 days relative to control; format: functional; set-up: scale not given: the % may be the effect or the level left; details: time 10 day
[3] = Clearance in cynomolgus monkey hepatic microsomes at 2 uM measured up to 60 mins in presence of NADPH generating system by LC-MS/MS analysis; format: ADME, Macaca fascicularis, Microsome; details: liver microsomes
[4] = Immunomodulatory activity in human primary hepatocytes infected with HBV assessed as stimulation of CD8+T cell response to virus by measuring decrease in HBV RNA production treated with media from PBMC stimulated with 10 nM compound for 10 days by PCR analysis relative to control; format: functional; set-up: scale not given: the % may be the effect or the level left; details: time 10 day
Hepatitis B virus = assay: Antiviral activity against HBV infected in human primary hepatocytes; format: functional, organism-based; details: Primary hepatocyte
[5] = Half life in Beagle dog at 0.25 mg/kg, iv administered as 30 mins infusion by HPLC-MS analysis; format: ADME, organism-based, Canis lupus familiaris; details: in vivo
How it was run: (§1)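 30-min intravenous infusion: Sprague Dawley rats 1 mg/kg, beagle dogs 0.25 mg/kg, cynomolgus monkeys 0.1 mg/kg; n = 3 per species, reported as mean ± SD.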

[6] = Clearance in Sprague-Dawley rat at 1 mg/kg, iv administered as 30 mins infusion by HPLC-MS analysis; format: ADME, organism-based; details: in vivo; how it was run: as §1
[7] = Drug absorption in Beagle dog at 0.5 mg/kg, po administered via gavage by HPLC-MS analysis; format: ADME, organism-based, Canis lupus familiaris; details: in vivo, read-out: Drug absorption
How it was run: (§2)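 Oral dosing in 2% ethanol/40% PEG 300/58% 0.01N HCl: Sprague Dawley rats 5 mg/kg, beagle dogs 0.5 mg/kg, cynomolgus monkeys 3 mg/kg.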

[8] = biological target: Toll-like receptor 2 (Homo sapiens) (UniProt O60603); assay: Agonist activity at human TLR2 expressed in HEK293 cells assessed as increase in NF-kappaB activation up to 10 uM incubated for 24 hrs by quanti-blue SEAP reporter gene assay; format: cell-based; details: dose microM <=10, time 24.0 hrs
Toll-like receptor 2 (Homo sapiens), sequence (O60603 whole entry): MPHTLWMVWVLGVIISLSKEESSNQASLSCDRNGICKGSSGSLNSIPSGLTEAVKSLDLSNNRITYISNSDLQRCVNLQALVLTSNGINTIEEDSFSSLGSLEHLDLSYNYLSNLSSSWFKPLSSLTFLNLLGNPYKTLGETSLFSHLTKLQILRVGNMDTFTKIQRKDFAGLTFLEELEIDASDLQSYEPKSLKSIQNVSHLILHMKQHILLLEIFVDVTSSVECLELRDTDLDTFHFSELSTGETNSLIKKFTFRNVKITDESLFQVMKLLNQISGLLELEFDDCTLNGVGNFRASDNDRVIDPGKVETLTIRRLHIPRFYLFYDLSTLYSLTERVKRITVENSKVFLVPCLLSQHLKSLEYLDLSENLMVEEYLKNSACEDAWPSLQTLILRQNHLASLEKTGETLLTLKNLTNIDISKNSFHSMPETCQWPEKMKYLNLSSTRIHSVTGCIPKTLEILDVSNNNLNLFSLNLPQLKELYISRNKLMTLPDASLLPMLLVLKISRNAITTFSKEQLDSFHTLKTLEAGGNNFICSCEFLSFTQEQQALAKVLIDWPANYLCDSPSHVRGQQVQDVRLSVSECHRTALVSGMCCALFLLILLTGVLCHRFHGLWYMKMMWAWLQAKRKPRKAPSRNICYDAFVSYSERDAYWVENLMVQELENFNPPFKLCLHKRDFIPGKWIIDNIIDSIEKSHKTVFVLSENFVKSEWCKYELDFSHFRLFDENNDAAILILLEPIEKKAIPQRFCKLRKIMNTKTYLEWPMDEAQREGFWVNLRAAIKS
How it was run: (§3)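 HEK293 cells stably expressing individual human TLRs or other innate immune receptors, used as reporter gene assays. Minimum effective concentration defined as the level giving a 3-fold rise over background.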

[9] = Oral bioavailability in Beagle dog at 0.5 mg/kg administered via gavage by HPLC-MS analysis; format: ADME, organism-based, Canis lupus familiaris; details: in vivo; how it was run: as §2
[10] = biological target: T1, Nucleotide-binding oligomerization domain-containing protein 1 (Homo sapiens) (UniProt Q9Y239); assay: Agonist activity at human NOD1 expressed in HEK293 cells assessed as increase in NF-kappaB activation up to 10 uM incubated for 24 hrs by quanti-blue SEAP reporter gene assay; format: cell-based; details: dose microM <=10, time 24.0 hrs; how it was run: as §3
T1 sequence (whole entry): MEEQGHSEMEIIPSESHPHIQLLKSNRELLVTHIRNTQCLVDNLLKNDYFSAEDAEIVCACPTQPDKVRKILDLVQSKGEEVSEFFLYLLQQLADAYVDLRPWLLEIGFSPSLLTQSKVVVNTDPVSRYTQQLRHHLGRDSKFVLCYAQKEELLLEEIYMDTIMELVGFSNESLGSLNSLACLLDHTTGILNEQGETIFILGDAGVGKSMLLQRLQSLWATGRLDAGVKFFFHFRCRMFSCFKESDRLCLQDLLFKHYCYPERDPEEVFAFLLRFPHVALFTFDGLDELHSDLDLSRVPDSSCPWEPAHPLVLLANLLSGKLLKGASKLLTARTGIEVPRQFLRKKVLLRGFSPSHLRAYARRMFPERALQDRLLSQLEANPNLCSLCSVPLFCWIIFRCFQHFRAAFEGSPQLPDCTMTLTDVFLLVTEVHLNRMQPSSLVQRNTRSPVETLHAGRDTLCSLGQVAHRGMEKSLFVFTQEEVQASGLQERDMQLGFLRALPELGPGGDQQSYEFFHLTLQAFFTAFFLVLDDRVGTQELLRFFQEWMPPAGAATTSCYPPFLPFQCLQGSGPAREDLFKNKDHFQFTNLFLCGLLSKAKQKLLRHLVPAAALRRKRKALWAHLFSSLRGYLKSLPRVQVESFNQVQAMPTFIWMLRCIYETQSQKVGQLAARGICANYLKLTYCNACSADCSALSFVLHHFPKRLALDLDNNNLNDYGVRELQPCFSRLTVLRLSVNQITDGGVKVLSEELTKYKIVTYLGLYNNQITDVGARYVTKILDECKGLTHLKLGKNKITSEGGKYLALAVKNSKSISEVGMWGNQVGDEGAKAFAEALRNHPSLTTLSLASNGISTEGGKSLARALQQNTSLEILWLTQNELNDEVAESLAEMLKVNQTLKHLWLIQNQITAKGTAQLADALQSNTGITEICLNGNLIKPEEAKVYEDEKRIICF

[11] = Drug excretion in bile duct-cannulated Sprague-Dawley rat bile; format: ADME; details: in vivo
[12] = Cytotoxicity against human MT4 cells assessed as reduction in cell viability measured after 4 to 5 days by celltiter-glo assay; format: cell-based; details: time 4-5 day
[13] = Cmax in Sprague-Dawley rat at 5 mg/kg, po administered via gavage by HPLC-MS analysis; format: ADME, organism-based; set-up: route oral, dose 5 mg/kg; details: in vivo; how it was run: as §2
[14] = Half life in Sprague-Dawley rat at 1 mg/kg, iv administered as 30 mins infusion by HPLC-MS analysis; format: ADME, organism-based; details: in vivo; how it was run: as §1

CLhep predicted at 2 µM [1]: 16.7 mL/min/kg | CLhep predicted at 2 µM [3]: 25 mL/min/kg | half-life [5]: 1.32 h | clearance [6]: 30 mL/min/kg | Fa [7]: 28% | Activity [8]: inactive | bioavailability [9]: 0.8% | Activity [10]: inactive | Drug excretion [11]: Active | Cmax [13]: 517 nM | half-life [14]: 1.45 h
SMILES: CCCC[C@](C)(CO)Nc1nc(N)nc2cc(F)cnc12 [SELGANTOLIMOD]
Activity [2]: >50% | Activity [4]: >50% | Activity (Hepatitis B virus): inactive | CC50 [12]: 17 µM
